Source: article PMC11964553 (Materials Today Bio, 2025)

Experiments:
[1] = Plasma pharmacokinetics in orthotopic 4T1 tumor-bearing mice; type: in vivo, BALB/c mice
[2] = Tissue quantification of Om and As in tumor; type: in vivo, BALB/c mice
In short: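 Orthotopic 4T1-luc tumor-bearing female BALB/c mice were dosed i.v. with free drug combination or co-loaded liposome. Tumor and organs were collected at 1, 2, 4, 6, 8, 10, 12 and 24 h, weighed, and homogenized in cold methanol at 4 °C, then spun at 12,000 rpm for 10 min at 4 °C. The pellet was re-extracted with cold chloroform and the supernatants pooled. Parameters came from a non-compartmental model; n = 6.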

[3] = cited from earlier work

Cmax of As in plasma ([1]; i.v. 2.0 mg/kg Om and 1.5 mg/kg As, 4T1 tumor-bearing mice, n = 6) | MRT of As in plasma ([1]; i.v., n = 6) | Tmax of As in plasma ([1]; i.v., n = 6) | t1/2 of As in plasma ([1]; i.v., n = 6) | AUC of As in plasma ([1]; time 0–24 h, i.v., n = 6) | Cmax of As in tumor ([2]; i.v., n = 6) | MRT of As in tumor ([2]; i.v., n = 6) | AUC of As in tumor ([2]; time 0–24 h, i.v., n = 6) | AUC ([1]; BALB/c, mouse, iv, 2 mg/kg) | Cmax ([1]; BALB/c, mouse, iv, 2 mg/kg) | MRT ([1]; BALB/c, mouse, iv, 2 mg/kg) | Tmax ([1]; BALB/c, mouse, iv, 2 mg/kg) | half-life ([1]; BALB/c, mouse, iv, 2 mg/kg) | AUC ([2]; BALB/c, mouse, iv, 2 mg/kg) | Cmax ([2]; BALB/c, mouse, iv, 2 mg/kg) | MRT ([2]; BALB/c, mouse, iv, 2 mg/kg) | SMILES | Solubility [3] | log partition coefficient (log P) [3]
52.22 ± 9.04 ng/mL | 1.73 ± 0.50 h | 0.17 ± 0.01 h | 1.73 ± 1.03 h | 38.77 ± 12.39 ng·h/mL | 0.64 ± 0.26 ng/mL | 5.36 ± 2.05 h | 6.04 ± 2.43 ng·h/mL | – | – | – | – | – | – | – | – | CC(C)(O)[C@@H]1CC[C@](C)([C@H]2[C@@H](O)C[C@@]3(C)[C@@H]4C[C@H](O[C@@H]5O[C@H](CO)[C@@H](O)[C@H](O)[C@H]5O)[C@H]5C(C)(C)[C@@H](O[C@@H]6OC[C@@H](O)[C@H](O)[C@H]6O)CC[C@@]56C[C@@]46CC[C@]23C)O1 [Free As, Astragaloside IV] | poor solubility | –
– | – | – | – | – | – | – | – | 1.01 ± 0.25 ng·h/mL | 1.75 ± 0.31 ng/mL | 2.12 ± 1.19 h | 0.17 ± 0.01 h | 5.66 ± 2.12 h | 6.09 ± 3.96 ng·h/mL | 0.92 ± 0.43 ng/mL | 6.95 ± 2.83 h | O=C1CCC[C@@H]2[C@H]3CCC[N+]4([O-])CCC[C@@H](CN12)[C@@H]34 (stereo partly drawn) [Free Om, oxymatrine] | – | low
